The results in this text go back to ChEMBL document CHEMBL1933010, “3-heterocyclyl quinolone inhibitors of the HCV NS5B polymerase” (Bioorg Med Chem Lett, 2012).

The nature of data set [1]: Inhibition of Hepatitis C virus genotype 1b BK isolate NS5b polymerase activity using [3H]UTP preincubated for 120 mins measured after 1 hr by scintillation proximity assay. In outline: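 Scintillation proximity assay at 22 °C. Started with [3H]UTP, UTP, 250 nM 5'-biotinylated oligo(rU12) and poly(rA). Stopped at 120 min with tRNA/streptavidin SPA beads/EDTA; 30 min, then CsCl, 1 h, top-count.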
For orientation: SPA uses beads or plates that emit light when radiolabelled molecules are held near them.

Another data set deals with Hepatitis C virus. Kind of data set: Antiviral activity against Hepatitis C virus genotype 1b infected in human HuH7 cells assessed as inhibition of viral replication after 48 hrs by quantitative RT-PCR. The settings on record: Huh-7, 48 h. In kind it is functional, organism-based, Hepacivirus hominis. The gist of the method: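 Huh7/Clone A replicon cells seeded at 40,000/well without G418 and kept overnight at 37 °C, 5% CO2. DMSO-serially diluted compound added (final DMSO 0.5%), 7 concentrations in triplicate, 48 h at 37 °C. Total RNA extracted; HCV replicon RNA quantified by TaqMan RT-qPCR relative to untreated cells (100%). EC50 from a 4-parameter curve fit.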

Data set [2] in a line: Cytotoxicity against human HuH7 cells assessed as cellular GAPDH level after 48 hrs by quantitative RT-PCR. In kind it is cell-based, Huh-7. As to conditions: read-out: GI50.

Take `COc1cc2c(=O)c(-c3noc(-c4ccccc4)n3)cn(Cc3ccc(Cl)cc3)c2cc1OC`: in data set [1], the IC50 – broadly, the concentration at which inhibition is half-maximal – is over 10000 nM.
On the same count and under the same terms, with `COc1cc2c(=O)c(-c3nc(-c4ccc(Cl)cc4)no3)cn(Cc3ccc(Cl)cc3)c2cc1OC` the figure was over 10000 nM.
`COc1cc2c(=O)c(C3=N[C@@H](C)[C@@H](c4ccccc4)O3)cn(Cc3ccc(Cl)cc3)c2cc1OC` returned an IC50 in data set [1] of 4300 nM. For the same compound, in the data set with Hepatitis C virus, the EC50 (in general, the midpoint of the concentration-response curve) turned out to be 8910 nM.
On the same counts, the results for `COc1cc2c(=O)c(-c3noc(Cc4ccccc4)n3)cn(Cc3ccc(Cl)cc3)c2cc1OC` are 41 nM and 10300 nM.
`COc1cc2c(=O)c(-c3nc(Cc4ccccc4)no3)cn(Cc3ccc(Cl)cc3)c2cc1OC` had an IC50 in data set [1] of 730 nM.
The same measure, in the same setting: as for `COc1cc2c(=O)c(-c3nnc(Cc4ccc(Cl)cc4)o3)cn(Cc3ccc(Cl)cc3)c2cc1OC`, the figure is 1600 nM; as for `COc1ccc2c(c1)c(=O)c(-c1ncc(Cc3ccccc3)o1)cn2Cc1ccc(Cl)cc1`, 1800 nM.
Still for that read-out and setting: with `COc1cc2c(=O)c(-c3nnn(Cc4ccccc4)n3)cn(Cc3ccc(Cl)cc3)c2cc1OC` the figure was over 10000 nM.
Compound `COc1cc2c(=O)c(-c3noc(CCc4ccccc4)n3)cn(Cc3ccc(Cl)cc3)c2cc1OC` gave an IC50 in data set [1] of over 10000 nM.
`CN1CCN(c2cc3c(cc2F)c(=O)c(-c2noc(Cc4ccccc4)n2)cn3Cc2ccc(Cl)cc2)CC1`: the IC50 in data set [1] stood at 23 nM. Also, the CC50 at 48 h in data set [2] amounted to 7300 nM. Besides, in the data set with Hepatitis C virus, the EC50 was 840 nM.
For `CN1CCN(c2cc3c(cc2F)c(=O)c(-c2nnc(Cc4ccccc4)o2)cn3Cc2ccc(Cl)cc2)CC1` the same measures were 115 nM, 9800 nM and 4400 nM.
For `CN1CCN(c2cc3c(cc2F)c(=O)c(-c2noc(Cc4ccc(F)cc4)n2)cn3Cc2ccc(Cl)cc2)CC1`, the IC50 in data set [1] came out at 19 nM. In data set [2], the CC50 at 48 h was 6400 nM. Further, the EC50 in the data set on Hepatitis C virus was 1430 nM.
On the same counts, the results for `CN1CCN(c2cc3c(cc2F)c(=O)c(-c2noc(Cc4ccc(F)cc4F)n2)cn3Cc2ccc(Cl)cc2)CC1` are 75 nM, 4700 nM and 3680 nM.
For `CN1CCN(c2cc3c(cc2F)c(=O)c(-c2noc(Cc4ccccc4)n2)cn3Cc2ccc(C(F)(F)F)cc2)CC1` the same measures were 24 nM, 15000 nM and 360 nM.
For `CN1CCN(c2cc3c(cc2F)c(=O)c(-c2noc(Cc4ccccc4)n2)cn3Cc2ccc(C(F)(F)F)cc2F)CC1` the same measures were 14 nM, 7000 nM and 250 nM.
In data set [1], `CN1CCN(c2cc3c(cc2F)c(=O)c(-c2noc(Cc4ccc(F)cc4)n2)cn3Cc2ccc(C(F)(F)F)cc2F)CC1` had an IC50 of 15 nM. In addition, the CC50 at 48 h in data set [2] stood at 6000 nM. The EC50 with Hepatitis C virus was 230 nM.
For `CN1CCN(c2cc3c(cc2F)c(=O)c(-c2nnc(Cc4ccccc4)o2)cn3Cc2ccc(C(F)(F)F)cc2F)CC1` the same measures were 38 nM, 4600 nM and 610 nM.
For `CN1CCN(c2cc3c(cc2F)c(=O)c(-c2nnc(Cc4ccc(F)cc4)o2)cn3Cc2ccc(C(F)(F)F)cc2F)CC1` the same measures were 45 nM, 5700 nM and 730 nM.
